The test system of data set [1] is Human immunodeficiency virus 1. Put plainly: Antiviral activity against HIV1 infected in HEK293 cells assessed as inhibition of basal LTR transcription after 48 hrs by dual-luciferase reporter gene assay. The data set is classed as functional, organism-based. In outline: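 HEK 293T cotransfected 4 h with 100 ng pLTR-Luc and 2 ng pSV40-Renilla (no Tat), then compound added; firefly and Renilla luciferase in lysates measured 48 h post-transfection by dual-luciferase assay; n = 2.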
In general terms: Reporter assays use an easily measured gene product as a stand-in for the process of interest.

Data set [2] relates to Human immunodeficiency virus 1. Put plainly: Antiviral activity against VSV-G pseudotyped HIV1 infected in human MT2 cells pretreated for 15 mins followed by viral infection measured after 48 hrs by luciferase reporter gene assay. The data set is classed as functional, organism-based. The note with it: Human immunodeficiency virus 1, MT2.
The subject of another data set is HEK293. Put plainly: Effect on renilla luciferase expression in HEK293 cells up to 1 uM after 24 hrs by luciferase reporter gene assay. In kind it is ADME, cell-based. The settings on record: human, hek293, 24 h. In outline:
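A plasmid encoding Renilla luciferase (pSV40-Renilla) was transiently transfected into HEK 293T cells for 4 h. Cells were then cultured with the test compound at the indicated concentrations, and Renilla luciferase activity in cell lysates was measured 24 h post-transfection as a control for gene translation; n = 2.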

In data set [3] the test system is Human immunodeficiency virus 1. Put plainly: Antiviral activity against wild-type VSV-G pseudotyped HIV1 infected in HEK293 cells at 10 uM pretreated for 15 mins followed by viral infection measured after 48 hrs by luciferase reporter gene assay relative to control. The data set is classed as functional. The settings on record: Human immunodeficiency virus 1, HEK293. In outline: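 Single-concentration screen: compound at final 10 μM added to HEK 293T cells 15 min before VSV-G/HIV-1 infection; cell lysate luciferase measured 48 h postinfection and infectivity expressed relative to equal-volume DMSO solvent control.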

The test system of data set [4] is Human immunodeficiency virus 1. Put plainly: Antiviral activity against wild-type VSV-G pseudotyped HIV1 infected in HEK293 cells pretreated for 15 mins followed by viral infection measured after 48 hrs by luciferase reporter gene assay. In kind it is functional, organism-based. The note with it: Human immunodeficiency virus 1, HEK293.
The target of data set [5] is T1, Protein Tat (Human immunodeficiency virus type 1 group M subtype B (isolate HXB2)(HIV-1)) (UniProt P04608).
T1 sequence (whole entry): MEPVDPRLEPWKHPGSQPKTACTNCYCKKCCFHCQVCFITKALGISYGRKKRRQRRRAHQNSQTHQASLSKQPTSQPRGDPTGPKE
Put plainly: Inhibition of HIV1 Tat-mediated LTR transcriptional activity expressed in HEK293 cells after 48 hrs by dual-luciferase reporter gene assay. The data set is classed as cell-based. The settings on record: Human immunodeficiency virus 1. In outline: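 HEK 293T cotransfected 4 h with 100 ng pLTR-Luc, 70 ng pcDNA3.1-Tat and 2 ng pSV40-Renilla, then cultured with compound; lysate luciferase activities read 48 h post-transfection by dual-luciferase assay; n = 2.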

Data set [6] has as its system Human immunodeficiency virus 1. Put plainly: Antiviral activity against HIV1 NL4-3 infected in human MT2 cells measured after 72 hrs post infection by fluorAce beta-galactosidase reporter gene assay. In kind it is functional, organism-based. The settings on record: Human immunodeficiency virus 1, NL4-3, MT2, 72 h. An outline of the steps: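 MT-2 cells (RPMI 1640, 10% FBS) in 384-well format infected with HIV-1 NL4-3 carrying a β-galactosidase reporter at MOI 0.01; compounds added in DMSO; β-Gal expression read at 72 h postinfection by FluorAce β-Gal reporter assay; n = 2.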

The test system of data set [7] is Human immunodeficiency virus 1. Put plainly: Antiviral activity against HIV1 pNL4-3 infected in HEK293 cells assessed as reduction in viral transcription by measuring decrease in luciferase activity after 20 hrs by luciferase reporter gene assay. The data set is classed as functional, organism-based. An outline of the steps: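 HEK 293T transiently transfected with pNL4-3.luc.R−E− for 4 h, then treated with compound (0.001−1 μM range; AZT, EFV, RAL 1 μM) for a further 20 h; luciferase activity then measured as read-out of viral gene expression; n = 2.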

In the next data set the test system is Murine leukemia virus. Put plainly: Antiviral activity against wild-type VSV-G pseudotyped MLV infected in HEK293 cells pretreated for 15 mins followed by viral infection measured after 48 hrs by luciferase reporter gene assay. The data set is classed as functional, organism-based.
The test system of data set [8] is Human immunodeficiency virus 1. Put plainly: Antiviral activity against wild-type VSV-G pseudotyped HIV1 infected in HEK293 cells assessed as time of 50% failure at 0.1 uM measured at 48 hrs post infection by luciferase reporter gene assay. In kind it is functional. In outline: (§1)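 Time-of-addition: HEK 293T infected with VSV-G/HIV-1, then compounds added at successive time points after infection (test compound final 0.1 μM; AZT, EFV, RAL final 1 μM); lysate luciferase read at 48 h postinfection; infectivity (%) versus untreated control.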

Data set [9] has as its system Human immunodeficiency virus 1. Put plainly: Antiviral activity against wild-type VSV-G pseudotyped HIV1 infected in HEK293 cells assessed as time of 50% failure at 1 uM measured at 48 hrs post infection by luciferase reporter gene assay. The data set is classed as functional. An outline of the steps: as §1
Data set [10] has as its system Human immunodeficiency virus 1. Put plainly: Antiviral activity against HIV1 pNL4-3 infected in HEK293 cells assessed as reduction in viral transcription by measuring decrease in luciferase activity at 1 uM after 20 hrs by luciferase reporter gene assay. The data set is classed as functional, organism-based. An outline of the steps:
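HEK 293T cells transiently transfected with the pNL4-3.luc.R−E− HIV-1 reporter plasmid (luciferase gene) for 4 h. The test compound was then added at 0.001−1 μM final and incubated for an additional 20 h. Luciferase activity was read 24 h post-transfection as a measure of viral gene expression; n = 2.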

The values below come from ChEMBL document CHEMBL4138205, “Oxazole-Containing Diterpenoids from Cell Cultures of Salvia miltiorrhiza and Their Anti-HIV-1 Activities” (J Nat Prod, 2017).

The source made the active and inactive calls. The rule behind the calls is not given here. Where only a bound is given, the exact number is not on record here.

Turning to `Cc1cccc2c1ccc1c3c(c4ocnc4c12)[C@@H](C)CO3`, the inhibition result in data set [1] and in data set [5] was “Dose-dependent effect” throughout. Moreover, the IC50 turned out to be 30 nM in data set [2], 30 nM in data set [4], 5400 nM in data set [6] and 150 nM in the data set with Murine leukemia virus. The Activity result in the data set with HEK293 is “Non-Toxic”; in data set [7], “Dose-dependent effect”. Also, the inhibition at 10 µM in data set [3] was 76.7%. Moreover, the FT50 result in data set [8] was “<=20 hr”.
Take `Cc1nc2c(o1)c1c(c3ccc4c(C)cccc4c32)OC[C@@H]1C`: the inhibition at 10 µM in data set [3] is 2.82%.
Consider `Cc1nc2c(o1)c1c(C)coc1c1ccc3c(C)cccc3c12`, for which the inhibition at 10 µM in data set [3] is 17.4%.
Still for that read-out and setting: then `Cc1nc2c3c(c4ccc5c(c4c2o1)CCCC5(C)C)OC[C@@H]3C`, with 11.2%.
In the case of `Cc1cn([C@H]2C[C@H](N=[N+]=[N-])[C@@H](CO)O2)c(=O)[nH]c1=O` [ZIDOVUDINE], the FT50 in [9] amounted to 7.7 h. Further, the result in data set [10] was inactive.
On to `Cc1cccc2c1ccc1c3c(c4oc(Cc5ccccc5)nc4c12)[C@@H](C)CO3`, for which the inhibition at 10 µM in data set [3] is 62.1%. For the same molecule, the IC50 in [4] amounted to 1200 nM.
For the molecule `O=C1Nc2ccc(Cl)cc2[C@@](C#CC2CC2)(C(F)(F)F)O1` [EFAVIRENZ], the FT50 in [9] was 10.1 h. The outcome in data set [10] was inactive. For the same molecule, the inhibition at 10 µM in [3] was 100%. The 50% inhibitory concentration (IC50) with Murine leukemia virus was over 10000 nM.
Turning to `C[C@H]1COc2c1c1ocnc1c1c3c(ccc21)C(C)(C)CCC3`, the inhibition at 10 µM in data set [3] turned out to be 18.7%.
`Cc1nc2c(o1)c1c(c3ccc4c(c32)CCCC4(C)C)OC[C@@H]1C`: the inhibition at 10 µM in data set [3] is 18.3%.
Turning to `Cc1nnc(C(=O)NC(C)(C)c2nc(C(=O)NCc3ccc(F)cc3)c(O)c(=O)n2C)o1` [RALTEGRAVIR], in [9], the FT50 came out at 12 h. In addition, in data set [10], the outcome was inactive.

For orientation: inhibition means how much of the control response was suppressed. By IC50 is commonly meant the concentration that inhibits the measured activity by half.
